# Published values pooled from the literature.
# Compare with care: the assays were run in different laboratories.
# CYP2C8: Cytochrome P450 2C8 (CYP2C8, Homo sapiens, UniProt P10632)
# CYP2C9: Cytochrome P450 2C9 (CYP2C9, Homo sapiens, UniProt P11712)
SMILES,target or system,assay,system,conditions,quantity,result
N#Cc1ccc(C[C@@H](Nc2c(Nc3ccc(F)cc3)c(=O)c2=O)C(=O)N2CCc3ccccc32)cc1,,metabolic stability,"rat, liver microsomes","10 µM, pH 7.4",half-life,15 min
CSc1ccccc1C(=O)NCCn1cc(C(=O)NCc2cccc(C)n2)c(=O)c2cc3c(cc21)OC(F)(F)O3,CYP2C8,"enzyme activity, inhibitor","human, liver microsomes","20 min, without NADPH, with preincubation",IC50,> 100 µM
C=C(F)C(=O)N1CCN(c2nc(OC[C@@H]3CCCN3C)nc3c2CCN(c2cccc4cccc(Cl)c24)C3)C[C@@H]1CC#N,,"chemical stability, HPLC",glutathione solution,"5 µM, pH 7.4",half-life,520 min
CC(=O)O[C@H]1[C@H](O[C@H]2CC[C@]34C[C@]35CC[C@]3(C)[C@@H]([C@@]6(C)CC[C@@H](C(C)(C)O)O6)[C@@H](O)C[C@@]3(C)[C@@H]5C[C@H](O[C@@H]3O[C@H](CO)[C@@H](O)[C@H](O)[C@H]3O)[C@H]4C2(C)C)OC[C@@H](OC(C)=O)[C@@H]1O,CYP2C9,"enzyme activity, inhibitor","human, liver microsomes",,IC50,116 µM
CSc1ccccc1C(=O)NCCn1cc(C(=O)NCc2cccc(C)n2)c(=O)c2cc3c(cc21)OCO3,CYP2C8,"enzyme activity, inhibitor","human, liver microsomes","20 min, without NADPH, with preincubation",IC50,> 100 µM
CC(C)(O)[C@@H]1CC[C@](C)([C@H]2[C@@H](O)C[C@@]3(C)[C@@H]4C[C@H](O[C@@H]5O[C@H](CO)[C@@H](O)[C@H](O)[C@H]5O)[C@H]5C(C)(C)[C@@H](O[C@@H]6OC[C@@H](O)[C@H](O)[C@H]6O)CC[C@@]56C[C@@]46CC[C@]23C)O1,CYP2C9,"enzyme activity, inhibitor","human, liver microsomes",,IC50,> 200 µM
COc1cc(Cn2nc(-c3ccc(CO)o3)c3ccccc32)ccn1,,metabolic stability,"rat, liver microsomes","1 µM, pH 7.4",half-life,7 min
Cc1cccc(-c2nnc(N[C@@H](Cc3ccc(C#N)cc3)C(=O)N3CCc4ccccc43)o2)c1,,metabolic stability,"rat, liver microsomes","10 µM, pH 7.4",half-life,18 min
OCc1ccc(-c2nn(Cc3ccccc3)c3ccccc23)o1,,metabolic stability,"rat, liver microsomes","1 µM, pH 7.4",half-life,6 min
Cc1ccc(OCC(=O)N[C@@H](Cc2c[nH]c3ccccc23)C(=O)OC(C)C)cc1,,chemical stability,simulated intestinal fluid,,half-life,> 300 min
CN(C)C(=O)c1cc2cnc(Nc3ccc(-c4ccc5c(=O)cc(N6CCOCC6)oc5c4)cc3)nc2n1C1CCCC1.Cl,,,"BALB/c mouse, plasma","oral, 20 mg/kg",AUC,7810 ng·h/mL
NCc1ccc(-c2nn(Cc3ccncc3)c3ccccc23)o1,,,"male CD-1 mouse, plasma","oral, 10 mg/kg",bioavailability,15%
